Reference: ChEMBL document CHEMBL5370586 (J Nat Prod, 2023)
Active and inactive are the calls of the source. The rule behind the calls is not given here.

Assays:
PC-3 [1] = assay: Induction of cell cycle arrest in human PC-3 cells assessed as arrest in G1/S phase by measuring reduction in cyclin D3 protein expression at IC50 concentration incubated for 48 hrs by Western blotting analysis relative to control; assay type: functional, cell-based
Outline: (§1)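 DU145 or PC-3 cells seeded at 5 × 10^4 per well and given CBD for 48 h. Lysed in ice-cold RIPA with protease/phosphatase inhibitor; 40 μg protein per lane, SDS-PAGE, PVDF transfer, milk block. Primary antibodies overnight at 4 °C, then HRP secondary 1 h at room temperature, chemiluminescence. Densitometry normalised to loading control, then to vehicle; at least three experiments.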

PC-3 [2] = assay: Induction of apoptosis in human PC-3 cells assessed as early apoptotic cells at 1 to 10 uM incubated for 72 hrs by YO-PRO and propidium iodide staining based high content imaging fluorescence microscopic analysis; assay type: functional, cell-based; conditions: dose 1-10 µM
Outline: (§2)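 DU145 or PC-3 cells seeded at 2 × 10^3 per well and given CBD at 1, 5 or 10 μM with serum for 72 h; staurosporine as positive control. Stained 30 min with Hoechst 33342 (1:5000), YO-PRO-1 (1:1000) and PI (1:1000). High-content imaging with a 63× water objective. Hoechst gave confluency, nucleus area and circularity; YO-PRO/PI gave healthy, early and late apoptotic fractions.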

DU-145 [3] = assay: Antiproliferative activity against human DU-145 cells assessed as reduction in cell confluency at 5 to 10 uM measured after 72 hrs by Hoechst 33342 staining based high content imaging fluorescence microscopic analysis; assay type: functional; conditions: dose 5-10 µM; outline: as §2
DU-145 [4] = assay: Induction of apoptosis in human DU-145 cells assessed as late apoptotic cells at 1 to 10 uM incubated for 72 hrs by YO-PRO and propidium iodide staining based high content imaging fluorescence microscopic analysis; assay type: functional, cell-based; conditions: dose 1-10 µM; outline: as §2
DU-145 [5] = assay: Antiproliferative activity against human DU-145 cells assessed as reduction in cell viability incubated for 72 hrs in presence of LPI by MTT assay; assay type: functional, cell-based
Outline: (§3)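 DU145 or PC-3 cells pretreated 1 h with SR141716 (CB1 antagonist), SR144528 (CB2 antagonist), capsazepine (TRPV1 antagonist) or LPI (GPR55 agonist), then given CBD for 72 h. MTT read-out as % of vehicle. Compared with CBD alone by t-test; at least three independent experiments.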

PWR-1E [6] = assay: Induction of cell death in human PWR-1E cells assessed as reduction in nucleus area at 1 to 10 uM incubated for 72 hrs by Hoechst 33342 staining based high-content fluorescence microscopy; assay type: toxicity; conditions: dose 1-10 µM
DU-145 [7] = assay: Induction of cell death in human DU-145 cells assessed as reduction in cell nucleus area at 1 to 10 uM measured after 72 hrs by Hoechst 33342 staining based high content imaging fluorescence microscopic analysis; assay type: functional; conditions: dose 1-10 µM; outline: as §2
LNCaP = assay: Antiproliferative activity against human LNCaP cells assessed as reduction in cell viability incubated for 72 hrs in serum deprivation condition by MTT assay; assay type: functional, cell-based
Outline: (§4)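 Cells seeded at 1 × 10^3 (DU145, PC-3), 6 × 10^3 (LNCaP), 2 × 10^3 (PWR-1E) or 4.5 × 10^3 (RWPE-1) per well and left to adhere 24 h. CBD (0–100 μM) then given for 72 h in serum-free medium. MTT added for 3 h at 37 °C, formazan dissolved in DMSO, absorbance read at 570 nm. Viability is % of vehicle; IC50 by nonlinear regression; at least three independent experiments.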

PC-3 [8] = assay: Induction of cell death in human PC-3 cells assessed as reduction in cell nucleus circularity at 1 to 10 uM measured after 72 hrs by Hoechst 33342 staining based high content imaging fluorescence microscopic analysis; assay type: functional; conditions: dose 1-10 µM; outline: as §2
PC-3 [9] = assay: Induction of apoptosis in human PC-3 cells at IC50 concentration incubated for 48 hrs by YO-PRO and PI staining based flow cytometry analysis; assay type: functional, cell-based
Outline: (§5)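 After 48 h CBD, DU145 (4 × 10^4 per well) or PC-3 (3 × 10^4 per well) supernatant and trypsinised cells pooled. Stained in ice-cold PBS with YO-PRO (1:1000) and propidium iodide (1:1000). Flow cytometry gated live, early apoptotic and late apoptotic cells and DNA fragmentation.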

PC-3 [10] = assay: Antiproliferative activity against human PC-3 cells assessed as reduction in cell viability incubated for 72 hrs in presence of SR144528 by MTT assay; assay type: functional, cell-based; outline: as §3
DU-145 [11] = assay: Antiproliferative activity against human DU-145 cells assessed as reduction in cell viability incubated for 72 hrs in presence of SR141716 by MTT assay; assay type: functional, cell-based; outline: as §3
PC-3 [12] = assay: Antiproliferative activity against human PC3 cells assessed as reduction in cell viability incubated for 72 hrs in serum deprivation condition by MTT assay; assay type: functional, cell-based; conditions: PC-3, 72 h; outline: as §4
DU-145 [13] = assay: Induction of cell cycle arrest in human DU-145 cells assessed as arrest in G2/M phase by measuring reduction in CDK1 protein expression at IC50 concentration incubated for 48 hrs by Western blotting analysis; assay type: functional, cell-based; outline: as §1
PC-3 [14] = assay: Inhibition of cell invasion in human PC-3 cells incubated for 48 hrs by crystal violet staining based microscopic analysis relative to control; assay type: functional
PC-3 [15] = assay: Anti-invasive activity against human PC-3 cells assessed as reduction in MMP-9 protein secretion incubated for 48 hrs by ELISA analysis; assay type: functional, cell-based
PC-3 [16] = assay: Antiproliferative activity against human PC-3 cells assessed as reduction in cell viability incubated for 72 hrs in presence of SR141716 by MTT assay; assay type: functional, cell-based; outline: as §3
PWR-1E [17] = assay: Induction of apoptosis in human PWR-1E cells assessed as reduction in fraction of healthy cells at 1 to 10 uM incubated for 72 hrs by YO-PRO and propidium iodide staining based high content imaging fluorescence microscopic analysis; assay type: toxicity, cell-based; conditions: dose 1-10 µM
Outline: (§6)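 PWR-1E cells seeded at 2 × 10^3 per well and given CBD at 1, 2 or 10 μM without serum for 72 h. Stained with Hoechst 33342, YO-PRO-1 and PI, then imaged by high-content microscopy. Scored for confluency and for healthy, early and late apoptotic fractions; at least three independent experiments.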

PC-3 [18] = assay: Antiproliferative activity against human PC-3 cells assessed as reduction in cell confluency at 10 uM measured after 72 hrs by Hoechst 33342 staining based high content imaging fluorescence microscopic analysis; assay type: functional; outline: as §2
PC-3 [19] = assay: Induction of cell cycle arrest in human PC-3 cells assessed as arrest in G2/M phase by measuring reduction in CDK1 protein expression at IC50 concentration incubated for 48 hrs by Western blotting analysis; assay type: functional, cell-based; outline: as §1
PC-3 [20] = assay: Antiproliferative activity against human PC-3 cells assessed as reduction in cell count at IC50 concentration incubated for 48 hrs by flow cytometry analysis; assay type: functional, cell-based
Outline: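 Six-well seeding at 4 × 10^4 (DU145) or 3 × 10^4 (PC-3) cells per well; CBD for 48 h. Supernatant and trypsinised adherent cells pooled and resuspended in ice-cold PBS. Cells counted by flow cytometry with forward/side scatter gating; at least three independent experiments.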

DU-145 [21] = assay: Induction of apoptosis in human DU-145 cells at IC50 concentration incubated for 48 hrs by YO-PRO and PI staining based flow cytometry analysis; assay type: functional, cell-based; outline: as §5
DU-145 [22] = assay: Inhibition of cell invasion in human DU-145 cells incubated for 48 hrs by crystal violet staining based microscopic analysis; assay type: functional
PWR-1E [23] = assay: Cytotoxicity against human PWR-1E cells assessed as reduction in cell confluency at 1 to 10 uM incubated for 72 hrs by Hoechst 33342 staining based high-content fluorescence microscopy; assay type: toxicity; conditions: dose 1-10 µM; outline: as §6
DU-145 [24] = assay: Induction of cell cycle arrest in human DU-145 cells assessed as arrest in G1/S phase by measuring reduction in CDK4 protein expression at IC50 concentration incubated for 48 hrs by Western blotting analysis; assay type: functional, cell-based; outline: as §1
DU-145 [25] = assay: Induction of apoptosis in human DU-145 cells assessed as reduction in fraction of healthy cells at 1 to 10 uM incubated for 72 hrs by YO-PRO and propidium iodide staining based high content imaging fluorescence microscopic analysis; assay type: functional, cell-based; conditions: dose 1-10 µM; outline: as §2
PC-3 [26] = assay: Anti-invasive activity against human PC-3 cells assessed as increase in E-cadherin protein expression incubated for 48 hrs by Western blotting analysis; assay type: functional

C=C(C)[C@@H]1CCC(C)=C[C@H]1c1c(O)cc(CCCCC)cc1O [CANNABIDIOL]
Activity (PC-3 [1]): Active | Activity (PC-3 [2]): inactive | Activity (DU-145 [3]): Active | Activity (DU-145 [4]): inactive | Activity (DU-145 [5]): Active | Activity (PWR-1E [6]): Toxic | Activity (DU-145 [7]): inactive | IC50 (LNCaP): 2600 nM | Activity (PC-3 [8]): inactive | Activity (PC-3 [9]): inactive | Activity (PC-3 [10]): Active | Activity (DU-145 [11]): Active | IC50 (PC-3 [12]): 2900 nM | Activity (DU-145 [13]): Active | inhibition (INH) (PC-3 [14]): ~30% | Activity (PC-3 [15]): inactive | Activity (PC-3 [16]): Active | Activity (PWR-1E [17]): Toxic | Activity (PC-3 [18]): Active | Activity (PC-3 [19]): Active | Activity (PC-3 [20]): Active | Activity (DU-145 [21]): inactive | inhibition (DU-145 [22]): Active | Activity (PWR-1E [23]): Toxic | Activity (DU-145 [24]): Active | Activity (DU-145 [25]): inactive | Activity (PC-3 [26]): >2
